According to ChEMBL document CHEMBL1147857, “A chromone analog inhibits TNF-alpha induced expression of cell adhesion molecules on human endothelial cells via blocking NF-kappaB activation” (Bioorg Med Chem, 2007):
Activity calls are given as the source filed them. The rule behind the calls is not given here.

Key:
[1] = Cytotoxicity against HUVEC cells assessed as cell viability at 90 ug/ml after 24 hrs by MTT assay; format: cell-based; conditions: human, read-out: Activity
In short: (§1)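 Primary HUVECs were isolated by mild trypsinization, grown in M-199 with 15% FCS and ECGF, and used at passages 3–4. Cells got compound or 0.25% DMSO vehicle for 24 h. MTT (5 mg/ml) was added for the final 4 h, formazan dissolved in DMSO, and A570 read. Trypan blue exclusion confirmed the result. Runs were done at least 3 times in triplicate wells.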

HUVEC [2] = test: Inhibition of TNF-alpha-induced ICAM1 expression in HUVEC cells at 90 ug/ml after 2 hrs by ELISA; format: functional; conditions: Homo sapiens
In short: (§2)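 Cell-ELISA: HUVECs were pretreated with compound for 2 h, then given TNF-α 10 ng/ml for 16 h (ICAM-1, VCAM-1) or 4 h (E-selectin). Cells were fixed in 1% glutaraldehyde and blocked with 3% milk. Specific mAbs were applied overnight at 4 °C, then HRP goat anti-mouse, with OPD substrate at pH 4.5. The reaction was stopped with H2SO4 and A490 read. % inhibition = [1 − A490(compound)/A490(control)] × 100. Three independent experiments.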

HUVEC [3] = test: Inhibition of TNF-alpha-induced ICAM1 expression in HUVEC cells after 2 hrs by ELISA; format: functional, cell-based; conditions: Homo sapiens; in short: as §2
Liver microsomes [4] = test: Inhibition of NADPH-catalyzed lipid peroxidation in Wistar rat liver microsome at 90 ug/ml after 10 mins; format: functional
In short: (§3)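 Liver microsomes came from male Wistar rats of about 200 g. Each mix held microsomes (1 mg protein), 0.025 M Tris-HCl pH 7.5, 3 mM ADP and 0.15 mM FeCl3. Mixes were preincubated 10 min at 37 °C, then 10 min with compound in DMSO. Peroxidation was started with 0.5 mM NADPH and stopped with TCA/HCl/TBA. Samples were heated at 95 °C for 30 min and TBA-reactive substance read at 535 nm.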

[5] = Cytotoxicity against HUVEC cells assessed as cell viability at 60 ug/ml after 24 hrs by MTT assay; format: cell-based; conditions: human, read-out: Activity; in short: as §1
HUVEC [6] = test: Inhibition of TNF-alpha-induced ICAM1 expression in HUVEC cells at 60 ug/ml after 2 hrs by ELISA; format: functional; conditions: Homo sapiens; in short: as §2
Liver microsomes [7] = test: Inhibition of NADPH-catalyzed lipid peroxidation in Wistar rat liver microsome at 60 ug/ml after 10 mins; format: functional; in short: as §3
[8] = Cytotoxicity against HUVEC cells assessed as cell viability at 100 ug/ml after 24 hrs by MTT assay; format: cell-based; conditions: human, read-out: Activity; in short: as §1
HUVEC [9] = test: Inhibition of TNF-alpha-induced ICAM1 expression in HUVEC cells at 100 ug/ml after 2 hrs by ELISA; format: functional; conditions: Homo sapiens; in short: as §2
Liver microsomes [10] = test: Inhibition of NADPH-catalyzed lipid peroxidation in Wistar rat liver microsome at 100 ug/ml after 10 mins; format: functional; in short: as §3
[11] = Cytotoxicity against HUVEC cells assessed as cell viability at 70 ug/ml after 24 hrs by MTT assay; format: cell-based; conditions: human, read-out: Activity; in short: as §1
HUVEC [12] = test: Inhibition of TNF-alpha-induced ICAM1 expression in HUVEC cells at 70 ug/ml after 2 hrs by ELISA; format: functional; conditions: Homo sapiens; in short: as §2
Liver microsomes [13] = test: Inhibition of NADPH-catalyzed lipid peroxidation in Wistar rat liver microsome at 70 ug/ml after 10 mins; format: functional; in short: as §3
[14] = Cytotoxicity against HUVEC cells assessed as cell viability at 80 ug/ml after 24 hrs by MTT assay; format: cell-based; conditions: human, read-out: Activity; in short: as §1
HUVEC [15] = test: Inhibition of TNF-alpha-induced ICAM1 expression in HUVEC cells at 80 ug/ml after 2 hrs by ELISA; format: functional; conditions: Homo sapiens; in short: as §2
Liver microsomes [16] = test: Inhibition of NADPH-catalyzed lipid peroxidation in Wistar rat liver microsome at 80 ug/ml after 10 mins; format: functional; in short: as §3
[17] = Cytotoxicity against HUVEC cells assessed as cell viability at 110 ug/ml after 24 hrs by MTT assay; format: cell-based; conditions: human, read-out: Activity; in short: as §1
HUVEC [18] = test: Inhibition of TNF-alpha-induced ICAM1 expression in HUVEC cells at 110 ug/ml after 2 hrs by ELISA; format: functional; conditions: Homo sapiens; in short: as §2
Liver microsomes [19] = test: Inhibition of NADPH-catalyzed lipid peroxidation in Wistar rat liver microsome at 110 ug/ml after 10 mins; format: functional; in short: as §3
HUVEC [20] = test: Inhibition of TNF-alpha-induced E-selectin expression in HUVEC cells at 90 ug/ml after 2 hrs by ELISA; format: functional; conditions: Homo sapiens; in short: as §2
HUVEC [21] = test: Inhibition of TNF-alpha-induced VCAM1 expression in HUVEC cells at 90 ug/ml after 2 hrs by ELISA; format: functional; conditions: Homo sapiens; in short: as §2
HUVEC [22] = test: Inhibition of TNF-alpha-induced ICAM1 expression in HUVEC cells at 90 ug/ml after 2 hrs by flow cytometry; format: functional; conditions: Homo sapiens
In short: (§4)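 Flow cytometry: HUVECs were pretreated with compound for 2 h, then given TNF-α 10 ng/ml for 16 h (ICAM-1, VCAM-1) or 4 h (E-selectin). Cells were dislodged and stained with mAb (1.0 µg/10^6 cells, 30 min, 4 °C), then FITC goat anti-mouse IgG. Cells were fixed in 1% paraformaldehyde and 20,000 events acquired. Autofluorescence was subtracted and mean fluorescence intensity taken from three independent experiments.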

HUVEC [23] = test: Inhibition of TNF-alpha-induced E-selectin expression in HUVEC cells at 90 ug/ml after 2 hrs by flow cytometry; format: functional; conditions: Homo sapiens; in short: as §4
HUVEC [24] = test: Inhibition of TNF-alpha-induced VCAM1 expression in HUVEC cells at 90 ug/ml after 2 hrs by flow cytometry; format: functional; conditions: Homo sapiens; in short: as §4
HUVEC [25] = test: Inhibition of TNF-alpha-induced VCAM1 expression in HUVEC cells after 2 hrs by ELISA; format: functional, cell-based; conditions: Homo sapiens; in short: as §2
HUVEC [26] = test: Inhibition of TNF-alpha-induced E-selectin expression in HUVEC cells after 2 hrs by ELISA; format: functional, cell-based; conditions: Homo sapiens; in short: as §2
Neutrophil [27] = test: Inhibition of TNF-alpha-induced adhesion of neutrophils to endothelium after 2 hrs by neutrophil adhesion assay; format: functional, cell-based; conditions: Homo sapiens
In short: (§5)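 Static adhesion: HUVEC monolayers were pretreated with compound for 2 h, then given TNF-α 10 ng/ml for 6 h. Neutrophils from healthy donor blood (dextran sedimentation, Ficoll-Hypaque, hypotonic lysis) were added at 6 × 10^4/well and left 1 h at 37 °C. Bound cells were measured with OPD/CTAB/aminotriazole substrate at A490. % inhibition was calculated as for the ELISA. Three independent experiments.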

Neutrophil [28] = test: Inhibition of TNF-alpha-induced adhesion of neutrophils to endothelium at 90 ug/ml after 2 hrs by neutrophil adhesion assay; format: functional; conditions: Homo sapiens; in short: as §5
HUVEC [29] = test: Blockade of TNF-alpha-induced p65 nuclear translocation in HUVEC cells after 2 hrs by Western blot; format: functional, cell-based; conditions: Homo sapiens
In short: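 HUVECs (2 × 10^6) were pretreated with or without compound for 2 h, then given TNF-α 10 ng/ml for 30 min. Extracts ran on 8% SDS-PAGE and were blotted with anti-p65, with γ-tubulin as loading control. Detection used an HRP anti-rabbit secondary and DAB.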

HUVEC [30] = test: Inhibition of TNF-alpha-induced NF-kappaB activation in HUVEC after 2 hrs by […] mobility shift assay; format: functional, cell-based; conditions: Homo sapiens
In short: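 HUVECs were pretreated with compound for 2 h, then given TNF-α 10 ng/ml for 30 min. Nuclear extract (10 µg) was incubated with 40–80 fmol of 32P-labelled NF-κB oligonucleotide in HEPES/NaCl/Tris buffer pH 7.5 with poly(dI-dC), 30 min at room temperature. Complexes were resolved on a 4% native gel and seen by autoradiography. Specificity was checked with excess unlabelled oligo.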

SMILES: C=CCOC(=O)/C=C/c1coc2ccccc2c1=O
- viability at 24 h, 90 ug/ml [1]: 95%
- inhibition at 90 µg/mL (HUVEC [2]): 64.5%
- IC50 (HUVEC [3]): 251 µM
- inhibition (Liver microsomes [4]): 43.4%

SMILES: CC(C)OC(=O)/C=C/c1coc2cc(O)ccc2c1=O
- viability at 24 h, 60 ug/ml [5]: 96%
- inhibition at 60 µg/mL (HUVEC [6]): 52.5%
- IC50 (HUVEC [3]): 218 µM
- inhibition (Liver microsomes [7]): 26.2%

SMILES: O=c1ccoc2ccccc12 [CHROMONE]
- viability at 24 h, 90 ug/ml [1]: 95%
- inhibition at 90 µg/mL (HUVEC [2]): 47.5%
- inhibition (Liver microsomes [4]): 25.4%

SMILES: C=CCOC(=O)/C=C/c1coc2cc(O)ccc2c1=O
- viability at 24 h, 100 ug/ml [8]: 97%
- inhibition at 100 µg/mL (HUVEC [9]): 55.2%
- IC50 (HUVEC [3]): 273 µM
- inhibition (Liver microsomes [10]): 13.3%

SMILES: CC(C)OC(=O)/C=C/c1coc2ccccc2c1=O
- viability at 24 h, 70 ug/ml [11]: 98%
- inhibition at 70 µg/mL (HUVEC [12]): 73.5%
- IC50 (HUVEC [3]): 232 µM
- inhibition (Liver microsomes [13]): 50.8%

SMILES: CCCOC(=O)/C=C/c1coc2ccccc2c1=O
- viability at 24 h, 80 ug/ml [14]: 97%
- inhibition at 80 µg/mL (HUVEC [15]): 81.8%
- IC50 (HUVEC [3]): 227 µM
- inhibition (Liver microsomes [16]): 42.5%

SMILES: CCOC(=O)/C=C/c1coc2cc(O)ccc2c1=O
- viability at 24 h, 90 ug/ml [1]: 95%
- inhibition at 90 µg/mL (HUVEC [2]): 68.2%
- IC50 (HUVEC [3]): 269 µM
- inhibition (Liver microsomes [4]): 32.3%

SMILES: CCCOC(=O)/C=C/c1coc2cc(O)ccc2c1=O
- viability at 24 h, 110 ug/ml [17]: 97%
- inhibition at 110 µg/mL (HUVEC [18]): 63.5%
- IC50 (HUVEC [3]): 349 µM
- inhibition (Liver microsomes [19]): 39.8%

SMILES: CCOC(=O)/C=C/c1coc2ccccc2c1=O
- inhibition at 90 µg/mL (HUVEC [20]): > 95%
- inhibition at 90 µg/mL (HUVEC [21]): > 95%
- viability at 24 h, 90 ug/ml [1]: 96%
- inhibition at 90 µg/mL (HUVEC [22]): 95%
- inhibition at 90 µg/mL (HUVEC [23]): 95%
- inhibition at 90 µg/mL (HUVEC [2]): 90%
- IC50 (HUVEC [3]): 184 µM
- inhibition at 90 µg/mL (HUVEC [24]): 95%
- Activity (HUVEC [25]): Dose-dependent effect
- Activity (HUVEC [26]): Dose-dependent effect
- Activity (Neutrophil [27]): Dose-dependent effect
- inhibition at 90 µg/mL (Neutrophil [28]): 65%
- Activity (HUVEC [29]): Active
- Activity (HUVEC [30]): Active
- inhibition (Liver microsomes [4]): 52.9%
